The source of these data is ChEMBL document CHEMBL2203171, “The use of small molecule probes to study spatially separated stimulus-induced signaling pathways” (Bioorg Med Chem Lett, 2012).

Holding throughout (type): cell-based
Assay [1] addresses T1, Inhibitor of nuclear factor kappa-B kinase subunit beta (Mus musculus) (UniProt O88351).
T1 sequence (whole entry): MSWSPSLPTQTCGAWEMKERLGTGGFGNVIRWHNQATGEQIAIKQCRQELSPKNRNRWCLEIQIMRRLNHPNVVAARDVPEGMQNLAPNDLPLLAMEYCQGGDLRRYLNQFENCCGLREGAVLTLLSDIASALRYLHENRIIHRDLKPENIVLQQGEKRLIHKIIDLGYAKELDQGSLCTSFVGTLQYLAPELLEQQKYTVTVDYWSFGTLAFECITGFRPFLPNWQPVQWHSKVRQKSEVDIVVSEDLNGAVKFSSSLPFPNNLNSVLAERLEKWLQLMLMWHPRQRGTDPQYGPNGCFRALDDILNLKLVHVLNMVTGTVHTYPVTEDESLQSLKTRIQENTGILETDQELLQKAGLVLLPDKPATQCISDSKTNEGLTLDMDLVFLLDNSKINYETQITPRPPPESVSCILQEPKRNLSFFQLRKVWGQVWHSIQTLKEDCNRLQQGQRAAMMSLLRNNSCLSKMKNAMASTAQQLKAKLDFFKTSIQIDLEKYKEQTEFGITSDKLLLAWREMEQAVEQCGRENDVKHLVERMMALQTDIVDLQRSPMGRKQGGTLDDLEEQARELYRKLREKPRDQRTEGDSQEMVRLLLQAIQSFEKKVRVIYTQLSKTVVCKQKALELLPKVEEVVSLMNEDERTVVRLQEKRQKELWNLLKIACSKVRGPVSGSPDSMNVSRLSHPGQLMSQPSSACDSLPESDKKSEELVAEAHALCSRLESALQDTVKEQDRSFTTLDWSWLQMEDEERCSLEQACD
As to the kind of experiment: Inhibition of IKKbeta in C57BL/6 mouse BMDM cells assessed as inhibition of TNFalpha-induced phosphorylation at 25 uM after 5 mins by Western blot analysis. The procedure, abridged: (§1)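 C57BL/6 marrow-derived macrophages were cultured in 70% growth medium/30% L929-conditioned medium and refreshed 12-14 h before stimulation. Stimuli were TNF 40 ng/ml or LPS 100 ng/ml, ± compound at 25 μM from a 200x DMSO stock. Western blots tracked IKK, p38, IκBα and phospho-RelA. Results from three independent experiments were quantitated and normalized.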

The target of assay [2] is T1, Inhibitor of nuclear factor kappa-B kinase subunit beta (Mus musculus). As to the kind of experiment: Inhibition of IKKbeta in C57BL/6 mouse BMDM cells assessed as inhibition of TNFalpha-induced RelA phosphorylation at 25 uM after 5 mins by Western blot analysis. The procedure, abridged: as §1
Assay [3] concerns the target T2, Toll-like receptor 3 (Mus musculus) (UniProt Q99MB1).
T2 sequence (whole entry): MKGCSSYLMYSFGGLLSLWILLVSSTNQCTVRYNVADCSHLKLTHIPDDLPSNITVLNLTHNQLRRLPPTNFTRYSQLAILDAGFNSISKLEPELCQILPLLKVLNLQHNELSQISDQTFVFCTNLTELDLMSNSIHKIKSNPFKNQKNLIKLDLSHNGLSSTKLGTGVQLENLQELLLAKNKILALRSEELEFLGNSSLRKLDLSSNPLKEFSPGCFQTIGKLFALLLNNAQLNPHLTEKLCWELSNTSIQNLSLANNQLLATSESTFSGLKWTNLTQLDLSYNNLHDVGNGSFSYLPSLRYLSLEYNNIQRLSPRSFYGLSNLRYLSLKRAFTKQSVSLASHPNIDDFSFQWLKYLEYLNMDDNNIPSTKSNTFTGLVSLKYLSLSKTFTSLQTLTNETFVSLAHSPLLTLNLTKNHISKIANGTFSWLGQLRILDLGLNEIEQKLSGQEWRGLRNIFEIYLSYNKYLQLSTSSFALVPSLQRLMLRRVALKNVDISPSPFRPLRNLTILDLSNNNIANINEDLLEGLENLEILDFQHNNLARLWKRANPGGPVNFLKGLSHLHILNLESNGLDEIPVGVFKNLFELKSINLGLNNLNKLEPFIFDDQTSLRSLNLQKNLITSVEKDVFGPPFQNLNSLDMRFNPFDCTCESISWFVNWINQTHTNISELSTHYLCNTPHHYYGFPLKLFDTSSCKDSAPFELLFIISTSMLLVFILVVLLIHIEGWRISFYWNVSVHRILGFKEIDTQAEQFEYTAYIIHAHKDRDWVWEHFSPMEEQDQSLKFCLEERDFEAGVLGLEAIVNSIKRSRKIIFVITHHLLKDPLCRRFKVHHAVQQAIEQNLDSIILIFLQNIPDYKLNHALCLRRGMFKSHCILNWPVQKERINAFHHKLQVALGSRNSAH
As to the kind of experiment: Inhibition of TRIF recruitment to TLR3 in C57BL/6 mouse BMDM cells assessed as inhibition of pI:pC-induced IkappaBalpha degradation up to 90 mins by Western blot analysis. The procedure, abridged: (§2)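 Bone marrow macrophages from C57BL/6 mice, grown in 70% growth medium (DMEM, 10% FBS) plus 30% L929-conditioned medium and given fresh medium 12-14 h before stimulation. Stimuli: IL-1 40 ng/ml, HKSA ~10^8 cfu/ml, pI:pC 50 μg/ml or CpG 10 μg/ml, ± compound at 10 μM (final) added from a 200x DMSO stock. IκBα and p38 profiled by immunoblot. Three independent experiments, quantitated and normalized.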

Assay [4] addresses T2, Toll-like receptor 3 (Mus musculus). As to the kind of experiment: Inhibition of TRIF recruitment to TLR3 in C57BL/6 mouse BMDM cells assessed as inhibition of pI:pC-induced IkappaBalpha phosphorylation up to 90 mins by Western blot analysis. The procedure, abridged:
as §2

Assay [5] addresses T1, Inhibitor of nuclear factor kappa-B kinase subunit beta (Mus musculus). As to the kind of experiment: Inhibition of IKKbeta in C57BL/6 mouse BMDM cells assessed as inhibition of LPS-induced IkappaBalpha degradation at 50 uM up to 90 mins by Western blot analysis.

The source made the active and inactive calls. No cut-off for these calls is given here.

In the case of `O=C(CCCCCN1C(=O)CCC1=O)Oc1ccc2cc(C(C(=O)NCc3ccccc3)N(C(=O)Cc3ccc4c(c3)OCO4)C3CC3)ccc2c1` (stereo not given), the inhibition entry in assay [1] and in assay [2] was “inactive” in each case. For the same compound, the inhibition entry in assay [3] and in assay [4] was “Active” throughout. In assay [5], the “inhibition (active/not active)” value is “inactive”.

For `O=C(CCCCCN1C(=O)C=CC1=O)Oc1ccc2cc(C(C(=O)NCc3ccccc3)N(C(=O)Cc3ccc4c(c3)OCO4)C3CC3)ccc2c1` (stereo not given), the inhibition entry in assay [1] and in assay [2] was “inactive” throughout. Besides, the inhibition result in assay [3] and in assay [4] was “Active” each time. Besides, the “inhibition (active/not active)” value in assay [5] is “Active”.

With `O=C(CCCCCCCC(=O)ON1C(=O)CCC1=O)Oc1ccc2cc(C(C(=O)NCc3ccccc3)N(C(=O)Cc3ccc4c(c3)OCO4)C3CC3)ccc2c1` (stereo not given), the inhibition result in assay [1] and in assay [2] was “inactive” in each case. In addition, the inhibition result in assay [3] and in assay [4] was “Active” in each case. Also, the “inhibition (active/not active)” value in assay [5] is “Active”.
